Drawing on ChEMBL document CHEMBL4004822, “Thienopyrimidinone Based Sirtuin-2 (SIRT2)-Selective Inhibitors Bind in the Ligand Induced Selectivity Pocket” (J Med Chem, 2017), this text covers inhibition for 78 compounds.

One may read the inhibition as the change of the read-out against control, counted positive when it falls.

The assay addresses T1, NAD-dependent protein deacetylase sirtuin-2 (Homo sapiens) (UniProt Q8IXJ6).
T1 sequence (whole entry): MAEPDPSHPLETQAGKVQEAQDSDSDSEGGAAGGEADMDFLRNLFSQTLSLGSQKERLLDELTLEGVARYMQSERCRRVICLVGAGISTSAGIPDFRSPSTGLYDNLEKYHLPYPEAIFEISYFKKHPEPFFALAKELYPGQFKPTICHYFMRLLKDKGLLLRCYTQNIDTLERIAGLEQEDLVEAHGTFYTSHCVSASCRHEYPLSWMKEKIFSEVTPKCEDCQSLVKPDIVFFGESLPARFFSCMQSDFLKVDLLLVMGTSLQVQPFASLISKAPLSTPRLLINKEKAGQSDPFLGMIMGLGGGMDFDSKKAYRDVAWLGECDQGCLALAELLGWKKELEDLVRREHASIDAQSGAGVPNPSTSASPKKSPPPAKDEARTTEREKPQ
Description: Inhibition of recombinant human C-terminal His-tagged SIRT2 (50 to 389 end residues) expressed in Escherichia coli at 10 uM using p53 derived (379 to 382 residues) fluorogenic peptide substrate RHKK(Ac)-AMC preincubated for 10 mins followed by substrate addition in presence of NAD+ by fluorescence assay relative to control. Summed up:
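Two-step fluorogenic assay with p53 379–382 RHKK(Ac)-AMC. Compound (from 10 mM DMSO stock) preincubated ~10 min with human SIRT before substrate addition. Developer then releases fluorophore, read at ex 360/em 460 nm.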
On to `COc1cccc(Cn2cnc3sc4c(c3c2=O)CCC(NCC2CCCCC2)C4)c1` (stereo not drawn), for which the inhibition was 62%.

Consider `COc1ccc(Cn2cnc3sc4c(c3c2=O)CCC(NCc2cccc(Cl)c2)C4)c2ccccc12` (stereo not drawn), for which the inhibition worked out at 6.5%.

As to `Cc1cccc(NC2CCc3c(sc4ncn(Cc5cccc6cccnc56)c(=O)c34)C2)c1` (stereo not drawn), the inhibition worked out at 62%.

For the compound `COCCNC1CCc2c(sc3ncn(Cc4cccc(-c5ccccc5)c4)c(=O)c23)C1` (stereo not drawn), the inhibition is 70%.

Consider `COc1cccc(Cn2cnc3sc4c(c3c2=O)CCC(NCc2ccccc2OC)C4)c1` (stereo not drawn), for which the inhibition is 64%.

Consider `COc1ccc(Cn2cnc3sc4c(c3c2=O)CCC(NCc2ccccc2Cl)C4)c2ccccc12` (stereo not drawn), for which the inhibition amounted to 65%.

`COc1ccc2ccccc2c1Cn1cnc2sc(CCN)c(C)c2c1=O`: the inhibition came to 25%.

On to `O=c1c2c3c(sc2ncn1Cc1ccc2ccccc2c1)CC(NCCN1CCOCC1)CC3` (stereo not drawn), for which the inhibition was 47%.

Take `COc1cccc(NC2CCc3c(sc4ncn(Cc5cccc6ccccc56)c(=O)c34)C2)c1` (stereo not drawn): the inhibition was found to be 46%.

Take `O=c1c2c3c(sc2ncn1Cc1cccc(-c2ccccc2)c1)CC(NCc1cccc(F)c1)CC3` (stereo not drawn): the inhibition stood at 63%.

Take `N#Cc1ccc(CNC2CCc3c(sc4ncn(Cc5ccc6ccccc6c5)c(=O)c34)C2)cc1` (stereo not drawn): the inhibition is 67%.

Turning to `COc1ccc2ccccc2c1Cn1cnc2sc3c(c2c1=O)CCC(NCc1ccc(Cl)cc1)C3` (stereo not drawn), the inhibition stood at 40%.

Take `O=c1c2c3c(sc2ncn1Cc1ccccc1)CC(NCC1CCCCC1)CC3` (stereo not drawn): the inhibition stood at 56%.

For the compound `COc1ccccc1Cn1cnc2sc3c(c2c1=O)CCC(NCCc1ccncc1)C3` (stereo not drawn), the inhibition was found to be 26%.

Regarding `COc1ccc(CNC2CCc3c(sc4ncn(Cc5ccccc5)c(=O)c34)C2)cn1` (stereo not drawn), the inhibition is 48%.

For the compound `COc1ccccc1Cn1cnc2sc3c(c2c1=O)CCC(NCc1ccco1)C3` (stereo not drawn), the inhibition is 43%.

As to `COc1ccccc1NC1CCc2c(sc3ncn(Cc4cccc5ccccc45)c(=O)c23)C1` (stereo not drawn), the inhibition turned out to be 22%.

Regarding `COc1ccc(CNC2CCc3c(sc4ncn(Cc5ccccc5OC)c(=O)c34)C2)cn1` (stereo not drawn), the inhibition was found to be 56%.

Take `COCCNC1CCc2c(sc3ncn(Cc4c(OC)ccc5ccccc45)c(=O)c23)C1` (stereo not drawn): the inhibition came to 44%.

As for `COc1ccc2ccccc2c1Cn1cnc2sc(CCNCc3ccc(C#N)cc3)c(C)c2c1=O`, the inhibition worked out at 51%.

Regarding `COc1cccc(NC2CCc3c(sc4ncn(Cc5ccc(OC)c6ccccc56)c(=O)c34)C2)c1` (stereo not drawn), the inhibition is 25%.

Consider `COc1cccc(Cn2cnc3sc4c(c3c2=O)CCC(NCc2ccccc2)C4)c1` (stereo not drawn), for which the inhibition came to 64%.

Consider `O=c1c2c3c(sc2ncn1Cc1cccc2ccccc12)CC(NCc1ccc(Cl)cc1)CC3` (stereo not drawn), for which the inhibition was determined as 64%.

Take `COc1cccc(NC2CCc3c(sc4ncn(Cc5cccc(-c6ccccc6)c5)c(=O)c34)C2)c1` (stereo not drawn): the inhibition came out at 30%.

Turning to `O=c1c2c3c(sc2ncn1Cc1cccc(-c2ccccc2)c1)CC(NCc1cccs1)CC3` (stereo not drawn), the inhibition amounted to 66%.

With `COc1ccccc1CCNC1CCc2c(sc3ncn(Cc4ccc(OC)c5ccccc45)c(=O)c23)C1` (stereo not drawn), the inhibition came out at 69%.

Turning to `COc1ccc(Cn2cnc3sc4c(c3c2=O)CCC(Nc2ccc(F)cc2)C4)c2ccccc12` (stereo not drawn), the inhibition is 56%.

As for `O=c1c2c3c(sc2ncn1Cc1cccc2ccccc12)CC(NCCC1CCCCC1)CC3` (stereo not drawn), the inhibition was determined as 65%.

Take `COc1ccccc1CNC1CCc2c(sc3ncn(Cc4ccccc4)c(=O)c23)C1` (stereo not drawn): the inhibition is 46%.

In the case of `COc1ccc2ccccc2c1Cn1cnc2sc3c(c2c1=O)CCC(NCc1ccccc1Cl)C3` (stereo not drawn), the inhibition turned out to be 40%.

As to `Cc1cccc(NC2CCc3c(sc4ncn(Cc5ccc6ccccc6c5)c(=O)c34)C2)c1` (stereo not drawn), the inhibition was found to be 31%.

With `COCCNC1CCc2c(sc3ncn(Cc4ccc5ccccc5c4)c(=O)c23)C1` (stereo not drawn), the inhibition amounted to 45%.

For the compound `CC(=O)NCCNC1CCc2c(sc3ncn(Cc4cccc5cccnc45)c(=O)c23)C1` (stereo not drawn), the inhibition turned out to be 28%.

As for `Cc1nn(C)c(C)c1CNC1CCc2c(sc3ncn(Cc4ccccc4)c(=O)c23)C1` (stereo not drawn), the inhibition worked out at 32%.

For the compound `O=c1c2c3c(sc2ncn1Cc1cccc2ccccc12)CC(NC1CCCc2ccccc21)CC3` (stereo not drawn), the inhibition was determined as 51%.

As to `COc1ccccc1CCNC1CCc2c(sc3ncn(Cc4c(OC)ccc5ccccc45)c(=O)c23)C1` (stereo not drawn), the inhibition came out at 65%.

On to `COc1ccc2ccccc2c1Cn1cnc2sc3c(c2c1=O)CCC(NCCN1CCOCC1)C3` (stereo not drawn), for which the inhibition came out at 70%.

Turning to `O=c1c2c3c(sc2ncn1Cc1cccc2ccccc12)CC(Nc1ccc2c(c1)OCO2)CC3` (stereo not drawn), the inhibition amounted to 29%.

On to `COc1cccc(CNC2CCc3c(sc4ncn(Cc5cccc6cccnc56)c(=O)c34)C2)c1` (stereo not drawn), for which the inhibition came out at 78%.

Take `Cc1cccc(NC2CCc3c(sc4ncn(Cc5cccc6ccccc56)c(=O)c34)C2)c1` (stereo not drawn): the inhibition is 41%.

`COc1ccc2ccccc2c1Cn1cnc2sc3c(c2c1=O)CCC(NC1CCc2ccccc21)C3` (stereo not drawn): the inhibition came out at 59%.

Regarding `COc1cccc(Cn2cnc3sc4c(c3c2=O)CCC(NCc2ccccc2Cl)C4)c1` (stereo not drawn), the inhibition came to 68%.

In the case of `O=c1c2c3c(sc2ncn1Cc1ccccc1)CC(NCc1cccnc1)CC3` (stereo not drawn), the inhibition stood at 42%.

Consider `Cc1nn(C)c(C)c1CNC1CCc2c(sc3ncn(Cc4cccc5cccnc45)c(=O)c23)C1` (stereo not drawn), for which the inhibition was found to be 74%.

For the compound `COCCNC1CCc2c(sc3ncn(Cc4cccc5ccccc45)c(=O)c23)C1` (stereo not drawn), the inhibition amounted to 35%.

On to `O=c1c2c3c(sc2ncn1Cc1ccc2ccccc2c1)CC(NCc1ccccc1F)CC3` (stereo not drawn), for which the inhibition turned out to be 51%.

For `COc1ccc2ccccc2c1Cn1cnc2sc3c(c2c1=O)CCC(Nc1cccc(C)c1)C3` (stereo not drawn), the inhibition is 27%.

For the compound `O=c1c2c3c(sc2ncn1Cc1cccc2cccnc12)CC(NCC1CCCO1)CC3` (stereo not drawn), the inhibition was found to be 58%.

Turning to `O=c1c2c3c(sc2ncn1Cc1cccc2ccccc12)CC(NCCN1CCCC1)CC3` (stereo not drawn), the inhibition was 56%.

With `COc1ccc(Cn2cnc3sc4c(c3c2=O)CCC(NCc2cccs2)C4)c2ccccc12` (stereo not drawn), the inhibition came out at 71%.

In the case of `O=c1c2c3c(sc2ncn1Cc1ccc2ccccc2c1)CC(NC1CCCC1)CC3` (stereo not drawn), the inhibition came to 63%.

Turning to `COc1ccccc1CNC1CCc2c(sc3ncn(Cc4cccc5ccccc45)c(=O)c23)C1` (stereo not drawn), the inhibition is 60%.

For the compound `COc1ccccc1CCNC1CCc2c(sc3ncn(Cc4ccc5ccccc5c4)c(=O)c23)C1` (stereo not drawn), the inhibition stood at 67%.

As to `COc1ccccc1NC1CCc2c(sc3ncn(Cc4cccc(-c5ccccc5)c4)c(=O)c23)C1` (stereo not drawn), the inhibition is 26%.

`COc1cccc(Cn2cnc3sc4c(c3c2=O)CCC(NCc2cccnc2)C4)c1` (stereo not drawn): the inhibition worked out at 27%.

On to `COc1cccc(Cn2cnc3sc4c(c3c2=O)CCC(NCc2ccc(OC)nc2)C4)c1` (stereo not drawn), for which the inhibition came to 28%.

As to `Cc1ccc(NC2CCc3c(sc4ncn(Cc5ccc6ccccc6c5)c(=O)c34)C2)cc1` (stereo not drawn), the inhibition was 29%.

As to `COc1cccc(Cn2cnc3sc4c(c3c2=O)CCC(NCc2c(C)nn(C)c2C)C4)c1` (stereo not drawn), the inhibition was determined as 14%.

Regarding `COc1ccc(CNC2CCc3c(sc4ncn(Cc5ccccc5OC)c(=O)c34)C2)cc1` (stereo not drawn), the inhibition was found to be 67%.

With `O=c1c2c3c(sc2ncn1Cc1ccc2ccccc2c1)CC(NCc1cccc(F)c1)CC3` (stereo not drawn), the inhibition came out at 56%.

`O=c1c2c3c(sc2ncn1Cc1cccc(-c2ccccc2)c1)CC(Nc1ccc2c(c1)OCO2)CC3` (stereo not drawn): the inhibition is 33%.

For `O=c1c2c3c(sc2ncn1Cc1ccc2ccccc2c1)CC(NCCC1CCCCC1)CC3` (stereo not drawn), the inhibition is 59%.

Regarding `O=c1c2c3c(sc2ncn1Cc1cccc(-c2ccccc2)c1)CC(Nc1ccc(F)cc1)CC3` (stereo not drawn), the inhibition was determined as 52%.

On to `O=c1c2c3c(sc2ncn1Cc1cccc2ccccc12)CC(NCC1CCOC1)CC3` (stereo not drawn), for which the inhibition came out at 72%.

In the case of `CC(=O)NCCNC1CCc2c(sc3ncn(Cc4cccc5ccccc45)c(=O)c23)C1` (stereo not drawn), the inhibition is 28%.

As to `O=c1c2c3c(sc2ncn1Cc1ccc2ccccc2c1)CC(NC1CCc2ccccc21)CC3` (stereo not drawn), the inhibition amounted to 60%.

Turning to `COc1ccccc1Cn1cnc2sc3c(c2c1=O)CCC(NCc1ccccn1)C3` (stereo not drawn), the inhibition was 35%.

With `O=c1c2c3c(sc2ncn1Cc1cccc2ccccc12)CC(NCc1cccs1)CC3` (stereo not drawn), the inhibition worked out at 54%.

`COc1cccc(CNC2CCc3c(sc4ncn(Cc5cccc6ccccc56)c(=O)c34)C2)c1` (stereo not drawn): the inhibition came out at 59%.

Turning to `COc1ccc(CNC2CCc3c(sc4ncn(Cc5cccc(OC)c5)c(=O)c34)C2)cc1` (stereo not drawn), the inhibition stood at 71%.

For `O=c1c2c3c(sc2ncn1Cc1ccc2ccccc2c1)CC(NCc1cccs1)CC3` (stereo not drawn), the inhibition was determined as 62%.

As for `COc1ccccc1Cn1cnc2sc3c(c2c1=O)CCC(NCc1ccncc1)C3` (stereo not drawn), the inhibition worked out at 64%.

Regarding `COc1ccc2ccccc2c1Cn1cnc2sc(CCNCC3CCOC3)c(C)c2c1=O` (stereo not drawn), the inhibition is 65%.

Turning to `COc1ccc2ccccc2c1Cn1cnc2sc3c(c2c1=O)CCC(NCCNC(C)=O)C3` (stereo not drawn), the inhibition was found to be 44%.

As for `O=c1c2c3c(sc2ncn1Cc1ccccc1)CC(NCc1ccco1)CC3` (stereo not drawn), the inhibition came out at 33%.

`COc1cccc(Cn2cnc3sc4c(c3c2=O)CCC(NCc2ccccn2)C4)c1` (stereo not drawn): the inhibition was determined as 18%.

Take `COCCNC1CCc2c(sc3ncn(Cc4ccc(OC)c5ccccc45)c(=O)c23)C1` (stereo not drawn): the inhibition worked out at 70%.

As for `Cc1ccc(NC2CCc3c(sc4ncn(Cc5cccc6ccccc56)c(=O)c34)C2)cc1` (stereo not drawn), the inhibition is 50%.
